Here are results for 3 compounds from paper PMC7231841 (Redox Biology, 2020).

Series [1] has as its target Keap1-Nrf2 interaction (Keap1 Kelch domain / FITC-9mer Nrf2 peptide) (Homo sapiens, UniProt Q14145). Nature of the series: Fluorescence polarization. In kind it is binding.
A short description of series [2]: HPLC assay for H2O2-induced drug release. In kind it is physicochemical. Summed up: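 A 10 mM DMSO stock of test compound was diluted to 50 μM final in PBS (10 mM, pH 7.4). H2O2 was added at graded levels (24 h incubation) or at 10 mM (time course), then vortexed. Incubation was at 37 °C in triplicate. Samples taken at intervals were injected directly onto C18 HPLC (70% methanol, 0.5 mL/min, DAD detection). Percent compound came from peak areas against a standard curve.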

Series [3] concerns serum IL-1β, IL-6, TNF-α and IFN-γ. As to the kind of experiment: LPS challenge mouse acute inflammation model. In kind it is in vivo, C57BL/6 mice. The conditions noted are these: oral, 3 days, LPS 300 μg/kg IP. Put shortly: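 Female C57BL/6 mice (6–8 weeks, 18–20 g) were acclimatised for 2 days. LPS 300 μg/kg/day was given IP in 500 μL on days −3, −2 and −1 (n = 8 per LPS group). Test compound (10 or 40 mg/kg/day) was given intragastrically in 500 μL saline 4 h after each LPS dose. Dexamethasone 10 mg/kg/day served as positive control. Saline IP controls had n = 3. Sera were taken 24 h after the last dose for cytokine ELISA.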

In series [4] the test system is HepG2-ARE-C8 cells. As to the kind of experiment: Nrf2/ARE luciferase reporter assay. It is filed as cell-based. (A reporter such as luciferase makes a cellular process visible.)
Series [5] is described as follows: Plasma stability. The conditions noted are these: 20 μM, 37 °C. In kind it is in vitro ADME, rat. Summed up:
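Test compound (20 μM) was incubated in plasma at 37 °C for various times, in three parallel runs. Proteins were precipitated with methanol, vortexed and centrifuged at 12,000 rpm for 5 min. Supernatants were analysed by HPLC from peak areas.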

The subject of series [6] is RAW264.7 cells. As to the kind of experiment: Inflammatory factors. It is filed as cell-based, mouse. Summed up: (§1)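 RAW264.7 cells were pretreated with LPS (20 ng/mL) for 8 h, then exposed to test compound for 16 h. Total RNA was extracted with TRIzol and reverse-transcribed, followed by real-time qRT-PCR. mRNA was normalised to β-actin and expressed as fold of control. Data are means ± SEM, n = 3 independent observations, one-way ANOVA.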

Series [7] can be described thus: Parallel artificial membrane permeability assay. The following applies: PAMPA. It is filed as physicochemical. Summed up:
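Effective permeability (Pe) at pH 7.4 was measured by double-sink PAMPA.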
For orientation: The PAMPA barrier holds no transporters, so it reflects passive diffusion.

Series [8] is described as follows: Stability in simulated gastric fluid and simulated intestinal fluid. It is filed as in vitro ADME. The following applies: after 8 h, 37 °C, 20 μM. Put shortly: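 Test compound (20 μM) was incubated separately in commercial artificial gastric and intestinal juices at 37 °C for various times, in three parallel runs. Proteins were precipitated with methanol, vortexed and centrifuged at 5000 rpm for 5 min. Supernatants were analysed by HPLC (C18, 70% methanol, 0.5 mL/min) from peak areas.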

The subject of series [9] is RAW264.7 cells. Nature of the series: Antioxidant capacity. In kind it is cell-based, mouse. The conditions noted are these: LPS (20 ng/mL) treated RAW 264.7 cells. Put shortly: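 RAW264.7 cells were pretreated with LPS (20 ng/mL) for 8 h, then exposed to test compound for a further 16 h. SOD activity, GSH-Px activity, GSH/GSSG ratio and MPO activity were measured in the cells. Data are means ± SEM of 3 independent observations, with one-way ANOVA.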

The nature of series [10]: pH stability in PBS. It is filed as physicochemical. The conditions noted are these: pH 4 to 10, 24 h, 37 °C, 20 μM. Put shortly: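 PBS was adjusted to pH 4–10 with 0.1 M HCl or NaOH. Test compound (20 μM) was incubated at 37 °C for 24 h, in triplicate. Solutions were filtered and injected directly on HPLC three times. Percent remaining came from peak areas.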
The test system of series [11] is RAW264.7 cells. As to the kind of experiment: qRT-PCR and Western blot of Nrf2-ARE driven genes in LPS-treated cells. In kind it is cell-based, mouse. The conditions noted are these: 20 ng/mL LPS 8 h. Summed up:
as §1
(Real-time PCR tracks product formation cycle by cycle.)

A short description of series [12]: Liver microsome stability. It is filed as in vitro ADME, rat. Put shortly:
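Rat (CD-1 male) liver microsomes from a 20 mg/mL stock were shaken in PBS at 37 °C for 10 min. Test compound was added from a 0.5 mM DMSO solution, with a 20 μM test level. After 5 min preincubation, the reaction was started with NADPH (6 mM stock). It was quenched with ice-cold acetonitrile at 0, 5, 15, 30 and 45 min. Samples were centrifuged at 5000 rpm for 15 min and supernatants analysed by LC-MS/MS. Ketanserin served as reference.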

A short description of series [13]: In vivo pharmacokinetic assay. Also noted: species or system SD rats. The following applies: rat.

Keap1-Nrf2 interaction (Keap1 Kelch domain / FITC-9mer Nrf2 peptide), sequence (Q14145 322-609): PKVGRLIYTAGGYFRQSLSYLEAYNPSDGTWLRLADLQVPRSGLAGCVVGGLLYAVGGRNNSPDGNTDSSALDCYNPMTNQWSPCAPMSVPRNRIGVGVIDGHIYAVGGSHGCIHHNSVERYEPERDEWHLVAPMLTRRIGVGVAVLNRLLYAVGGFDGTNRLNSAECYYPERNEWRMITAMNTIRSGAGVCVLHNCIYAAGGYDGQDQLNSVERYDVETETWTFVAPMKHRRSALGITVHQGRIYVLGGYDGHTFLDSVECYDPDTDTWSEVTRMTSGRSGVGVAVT

As to `COc1ccc(S(=O)(=O)N(CC(=O)N2CCSC2=O)c2ccc(N(CC(=O)N3CCSC3=O)S(=O)(=O)c3ccc(OC)cc3)c3ccccc23)cc1` [pro1, N,N'-(naphthalene-1,4-diyl)bis(4-methoxy-N-(2-oxo-2-(2-oxothiazolidin-3-yl)ethyl)benzenesulfonamide)], in series [1], the “Inhibition against Keap-Nrf2 interaction in the FP assay” value is listed as “no inhibition”. Besides, in [2] (H2O2 (10 mM), PBS pH 7.4, 37 °C, UPLC/HRMS), the “Production of compound 1 from the prodrug in the presence of H2O2” value is on record as “cannot be observed even after 12 h”.
For the compound `C[C@@H]1C[C@H]2[C@@H]3CCC4=CC(=O)C=C[C@]4(C)[C@@]3(F)[C@@H](O)C[C@]2(C)[C@@]1(O)C(=O)CO` [DXM, Dexamethasone, reference compound], the “Anti-inflammation effect on serum pro-inflammatory cytokines” value (“Anti-inflammation effect” below) in [3] (10 mg/kg) is “diminished inflammatory response”.
What is called bioavailability is dose-corrected exposure relative to a reference, in per cent. The term CL/F denotes clearance divided by bioavailability, as obtained after extravascular dosing. For the compound `COc1ccc(S(=O)(=O)Nc2ccc(N(CC(=O)N3CCSC3=O)S(=O)(=O)c3ccc(OC)cc3)c3ccccc23)cc1` [pro2, 4-methoxy-N-(4-((4-methoxyphenyl)sulfonamido)naphthalen-1-yl)-N-(2-oxo-2-(2-oxothiazolidin-3-yl)ethyl)benzenesulfonamide], in series [4] (HepG2-ARE-C8 cells, no LPS), the “Relative ARE induction activity under normal conditions” value is “nearly inactive”. For the same compound, the “Relative ARE induction activity under various concentrations of LPS” value in series [4] (LPS pretreatment 8 h, then compound 200 nM for 12 h) was “LPS concentration-dependent enhancement of Nrf2-ARE inducing activity”. Also, the “Inhibition against Keap-Nrf2 interaction in the FP assay” value in [1] is “no inhibition”. Besides, the “Anti-inflammation effect” value in series [3] (10 mg/kg) is reported as “comparable therapeutic effects with DXM”. Further, the “Anti-inflammation effect” value in [3] (40 mg/kg (high dose)) is “more potent effects”. Also, in series [5], the “Stability in rat plasma” value is “quite stable”. The “LPS-induced elevation of IL-1β and IL-6 protein” value in series [6] (LPS (20 ng/mL) 8 h, Western blot) is on record as “almost completely suppressed the elevation”. In addition, the “mRNA levels of IL-1β and IL-6” value in series [6] (LPS (20 ng/mL) 8 h, qRT-PCR) was “significant suppression effects”. The “Suppression of IL-1β, IL-6 and TNF-α production” value in [6] (LPS (20 ng/mL), culture supernatants, ELISA) is “obvious superiority in the suppression”. Moreover, the “Pe at pH 7.4” value in series [7] was 6.35 10−6 cm/s. In series [8], the “Remaining in simulated gastric fluid (SGF)” value was “more than 50%” and the “Remaining in simulated intestinal fluid (SIF)” value is on record as “more than 50%”. Also, in series [9], the “Activities of SOD and GSH-Px” value is “significantly restored the activities”; the “GSH/GSSG ratio and MPO activity” value is “restored the levels nearly back to normal”. Also, the “Prodrug released to parent compound 2” value in [2] (1 mM H2O2, incubating 24 h, PBS pH 7.4, 37 °C) is given as “approximately 60%”. The “Time to complete release to the parent compound 2” value in [2] (10 mM H2O2, PBS pH 7.4, 37 °C) was not above 3 h. Also, the “Conversion to parent compound 2 determined by HPLC” value in [2] (10 mM H2O2, within 3 h) is reported as more than 98%. Moreover, in series [10], the “Stability to hydrolysis in PBS” value was “relatively stable”. Besides, the “Transcription of Nrf2 targeted genes (HO-1, NQO1, GCLM mRNA)” value in [11] (compound 500 nM, qRT-PCR) is reported as “highly enhanced the transcription”. In addition, the “Protein levels of Nrf2 and downstream antioxidant enzymes” value in [11] (then compound 16 h, Western blot) is “remarkably accumulated Nrf2 protein and elevated downstream antioxidant enzymes”. Also, in [12], the “Stability in co-incubation with rat liver microsomes” value is “quite stable”. In [13] (I.V. (2 mg/kg)), this compound displayed a Cl_F of 18.5 ± 3.9 mL/min/kg and a Vz_F of 6.44 ± 4.09 L/kg. In addition, the Vz_F in [13] (P.O. (10 mg/kg)) is recorded as 4.79 ± 2.17 L/kg. The compound also showed a bioavailability in series [13] (male, SD, plasma, oral) of 68.1%. This compound also yielded an apparent clearance CL/F in series [13] (male, SD, plasma, po, 10 mg/kg) of 26.4 ± 1.14 mL/min/kg.
